The nature of data set [1]: PET imaging of 89Zr tracer, 17 MBq/kg. The data set is classed as in vivo, rat. A digest of the protocol: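 Sprague–Dawley rats (200–300 g) received the 89Zr tracer (formulated at 5 MBq/nmol) i.v. or s.c. at 17 MBq/kg (3 nmol/kg). They were PET-imaged under 2–3% isoflurane/O2 at 4, 8, 24, 72 and 168 h, with a 350–650 keV window. Scans ran 15 min (4, 8 h), 20 min (24 h), 30 min (72 h) and 60 min (168 h), followed by a 323 s Co-57 transmission scan for attenuation correction. Images were decay-corrected to injection and reported as %ID/g.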

Data set [2] is classed as in vivo. The settings on record: rat, plasma, iv, 20 nmol/kg. A digest of the protocol: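 Sprague–Dawley rats (200–300 g) were dosed at 20 nmol/kg i.v. or s.c. Blood (200 µL) was drawn at 2, 6, 10, 24, 30 and 48 h, processed to plasma, extracted and analysed by UPLC-MS. Quantification used a calibration curve from spiked plasma, and parameters came from non-compartmental analysis. Groups were n = 4 for s.c., and n = 3 or 1 for i.v.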

For data set [3] the following is noted: after i.v. administration; cited from earlier work.
For data set [4] the following is noted: in rats; cited from earlier work.

Read-outs that look alike come from different tables or passages of the source.

Regarding `CC[C@H](C)[C@H](NC(=O)[C@H](Cc1ccccc1)NC(=O)[C@H](CCC(=O)O)NC(=O)[C@H](CCCNC(=N)N)NC(=O)[C@H](C)NC(=O)[C@H](C)NC(=O)[C@H](CCC(N)=O)NC(=O)[C@H](CCC(=O)O)NC(=O)[C@H](CCC(=O)O)NC(=O)[C@H](CC(C)C)NC(=O)[C@H](Cc1ccc(O)cc1)NC(=O)[C@H](CO)NC(=O)[C@H](CO)NC(=O)[C@@H](NC(=O)[C@H](CC(=O)O)NC(=O)[C@H](CO)NC(=O)[C@@H](NC(=O)[C@H](Cc1ccccc1)NC(=O)[C@@H](NC(=O)CNC(=O)[C@H](CCC(=O)O)NC(=O)[C@H](C)NC(=O)CCc1c[nH]cn1)[C@@H](C)O)[C@@H](C)O)C(C)C)C(=O)N[C@@H](C)C(=O)N[C@@H](Cc1c[nH]c2ccccc12)C(=O)N[C@@H](CC(C)C)C(=O)N[C@H](C(=O)N[C@@H](CCCNC(=N)N)C(=O)NCC(=O)N[C@@H](CCCNC(=N)N)C(=O)N[C@@H](CCCCNC(=O)COCCOCCNC(=O)COCCOCCNC(=O)CC[C@H](NC(=O)CCCCCCCCCCCCCCCCC(=O)O)C(=O)O)C(=O)NCC(=O)NCC(=O)N[C@@H](CO)C(=O)N[C@@H](CCCCNc1c(NCCCCCN(O)C(=O)CCC(=O)NCCCCCN(O)C(=O)CCC(=O)NCCCCCN(O)C(C)=O)c(=O)c1=O)C(=O)O)C(C)C` [[89Zr]2, metal not drawn], the “initial dose trapped in the subcutis” value in data set [1] (PET, s.c., after 168 h) turned out to be 10%. Further, the tissue uptake at 168 h in data set [1] (rat, kidney, iv, 3 nmol/kg, total radioactivity) was about 7 %ID/g. Molecule `CC[C@H](C)[C@H](NC(=O)[C@H](Cc1ccccc1)NC(=O)[C@H](CCC(=O)O)NC(=O)[C@H](CCCNC(=N)N)NC(=O)[C@H](C)NC(=O)[C@H](C)NC(=O)[C@H](CCC(N)=O)NC(=O)[C@H](CCC(=O)O)NC(=O)[C@H](CCC(=O)O)NC(=O)[C@H](CC(C)C)NC(=O)[C@H](Cc1ccc(O)cc1)NC(=O)[C@H](CO)NC(=O)[C@H](CO)NC(=O)[C@@H](NC(=O)[C@H](CC(=O)O)NC(=O)[C@H](CO)NC(=O)[C@@H](NC(=O)[C@H](Cc1ccccc1)NC(=O)[C@@H](NC(=O)CNC(=O)[C@H](CCC(=O)O)NC(=O)[C@H](C)NC(=O)CCc1c[nH]cn1)[C@@H](C)O)[C@@H](C)O)C(C)C)C(=O)N[C@@H](C)C(=O)N[C@@H](Cc1c[nH]c2ccccc12)C(=O)N[C@@H](CC(C)C)C(=O)N[C@H](C(=O)N[C@@H](CCCNC(=N)N)C(=O)NCC(=O)N[C@@H](CCCNC(=N)N)C(=O)N[C@@H](CCCCNC(=O)COCCOCCNC(=O)COCCOCCNC(=O)CC[C@H](NC(=O)CCCCCCCCCCCCCCCCC(=O)O)C(=O)O)C(=O)NCC(=O)NCC(=O)N[C@@H](CO)C(=O)N[C@@H](CCCCNc1c(NCCCCCN(O)C(=O)CCC(=O)NCCCCCN(O)C(=O)CCC(=O)NCCCCCN(O)C(C)=O)c(=O)c1=O)C(=O)O)C(C)C` [compound 2] had a half-life in data set [2] of 504 min. As for semaglutide, the half-life in data set [3] is 7 to 12 h. The plasma metabolite exposures in data set [4] is recorded as 1–7%.

(Values after publication PMC9380726 (ACS Pharmacology & Translational Science, 2022).)
